A selection: hits, their analogues and other compounds. The true share with any hit is near 2.1%.
DNA FID counter – fluorescent intercalator displacement, NS3 helicase counter-screen | DNA fluorescent intercalator displacement, fluorescence | inhibition, % at 7.9 µM | hit rate 0.17% among 290,000; in the data active = inhibition above about 37%;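 note: 0% = vehicle and 100% = reference compound; higher means more ethidium bromide displaced from hairpin DNA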
SUMO HTRF inh – SUMOylation inhibition; HTRF SUMOylation assay, SAE1/SAE2 + UBC9, in vitro; hit rate 0.36% among 290,000; inhibition, % at 35 µM; in the data active = inhibition above about 50%, passing the limit was not always enough
Target sequence (P63279 whole entry, looked up): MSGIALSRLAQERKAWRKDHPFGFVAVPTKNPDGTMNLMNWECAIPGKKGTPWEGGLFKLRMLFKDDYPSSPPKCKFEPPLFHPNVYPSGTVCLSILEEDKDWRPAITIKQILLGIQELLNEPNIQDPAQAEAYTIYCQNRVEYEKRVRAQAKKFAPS
IMP-1 inh – blocks Pseudomonas aeruginosa IMP-1 metallo-beta-lactamase. hit rate 0.45% among 290,000. purified IMP-1, nitrocefin hydrolysis, epi-absorbance fluorescence. inhibition, % at 5.6 µM. AID 1556;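 active = inhibition above the mean plus 3 SD of all compounds in the same screening run, cut at about 4.5% in these data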;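 note: 0% = IMP-1 with DMSO and 100% = DMSO wells lacking enzyme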
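System – purified recombinant IMP-1 beta-lactamase · Input – IMP-1 dispensed at 0.2 nM · Timing – 15 min preincubation plus 25 min reaction at 25 °C · Signal – Epi-absorbance fluorescence, 480 nm excitation, 530 nm emission · Measure – percent IMP-1 inhibition derived from blank-referenced optical density · Controls – Enzyme-plus-DMSO low control, enzyme-free DMSO high control · Replication – singlicate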
NS3 helicase inh – HCV NS3 helicase inhibition; NS3 helicase DNA unwinding, Cy5 molecular beacon fluorescence; inhibition, % at 10.9 µM; hit rate 0.56% among 290,000; AID 1800;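 active = inhibition above the mean of all tested compounds plus 3 SD, set per campaign, cut at about 35% in these data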;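 note: 0% = DMSO wells and 100% = thioflavine S control wells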
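Assay system – hepatitis C virus NS3 helicase domain fragment enzyme · Buffer or medium – MOPS pH 6.5, MgCl2, DTT, Tween20, BSA · Reagent – Cy5/quencher beacon DNA duplex and ATP to start · Compound – single 10.9 µM dose · Timing – 1 h at 25 °C · Technique – Cy5 beacon fluorescence read at start and 1 h · Measure – % inhibition of unwinding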
VIM-2 inhibitor – blocks Pseudomonas aeruginosa VIM-2 metallo-beta-lactamase; AID 1527; inhibition, % at 5.6 µM; hit rate 0.89% among 290,000; purified VIM-2, nitrocefin hydrolysis, epi-absorbance fluorescence;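 active = inhibition above the mean of all tested compounds plus 3 SD, cutoff set per screening run, cut at about 7.5% in these data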;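 note: red hydrolysis product quenches plate fluorescence so inhibitors raise well fluorescence; 0% = enzyme with DMSO and 100% = DMSO without enzyme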
VIM-2 confirm – VIM-2 inhibition, confirmation assay | hit rate 73% among 200 | inhibition, % at 5.6 µM | purified VIM-2 enzyme, nitrocefin absorbance | shares compounds with IMP-1 inh; in the data active = inhibition above about 8%;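 note: 0% = enzyme with vehicle and 100% = no enzyme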
TEM-1 counter – blocks E. coli TEM-1 beta-lactamase, VIM-2 IMP-1 counter-screen; shares compounds with IMP-1 inh; nitrocefin absorbance inhibition; inhibition, % at 5.6 µM; hit rate 50% among 200; in the data active = inhibition above about 0.66%
Target sequence (P62593 whole entry, looked up): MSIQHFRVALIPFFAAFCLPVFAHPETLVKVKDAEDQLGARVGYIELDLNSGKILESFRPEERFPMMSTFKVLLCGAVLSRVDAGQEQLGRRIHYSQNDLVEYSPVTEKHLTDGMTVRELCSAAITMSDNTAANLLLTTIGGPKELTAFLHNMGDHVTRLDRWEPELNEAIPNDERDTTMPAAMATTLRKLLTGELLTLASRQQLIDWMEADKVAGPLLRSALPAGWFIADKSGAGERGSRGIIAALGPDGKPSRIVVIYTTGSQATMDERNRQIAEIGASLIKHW
IMP-1 confirm – confirmation of P. aeruginosa IMP-1 metallo-beta-lactamase inhibitors | hit rate 60% among 200 | shares compounds with IMP-1 inh | AID 2189 | purified IMP-1 enzyme, absorbance substrate hydrolysis | inhibition, % at 5.6 µM; in the data active = inhibition above about 4.9%;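 note: 0% = enzyme with vehicle and 100% = vehicle without enzyme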
Starred values were filed as active, the others as inactive; . = no result given; + = active, no number.

SMILES | DNA FID counter | SUMO HTRF inh | IMP-1 inh | NS3 helicase inh | VIM-2 inhibitor | VIM-2 confirm | TEM-1 counter | IMP-1 confirm
CCn1c(=S)sc2c(=O)n(CC(=O)Nc3ccccc3C(F)(F)F)c(C)nc21 | -6 | -5 | 41* | -6 | 21* | 19* | 0 | 24*
CN(C)/C=C1\C=C2C(=O)c3ccccc3N2C1=O | -1 | 11 | 21* | 3 | 20* | 134* | + | 119*
Cc1oc(-c2ccccc2Cl)nc1CN1CCCN(C(=O)c2ccco2)CC1 | -8 | 6 | -3 | 6 | 1 | . | . | .
COc1cc(/C=N/n2c(-c3ccccc3)n[nH]c2=S)cc(OC)c1O | -16 | -5 | -3 | 3 | 1 | . | . | .
CCCCC(Sc1nc(N)c(NC(=O)c2ccco2)c(=O)[nH]1)C(=O)O (stereo not given) | -5 | 14 | 12* | 10 | 12* | 25* | 1.7* | 36*
O=S(=O)(c1cccc2nsnc12)N1CCCCC1 | -4 | 17 | -3 | 0 | -1 | . | . | .
CN(/N=C/c1ccc(-c2ccc([N+](=O)[O-])cc2)o1)c1ccccc1 | 7 | 30 | 30* | -13 | 26* | 17* | 27* | 16*
COc1ccc(N=Nc2nc3cc(Br)c(Br)cc3n2C)c(OC)c1 | -14 | -10 | 9.3* | -7 | 10* | 3 | 5.6* | -1
Cc1cc(C)n2nc3nc4c(cc3c2n1)CCCC4 | 8 | 36 | 5.0* | 11 | 11* | 15* | -1 | -1
CC(=O)OCCn1c2nc(=O)[nH]c(=O)c-2nc2cc(C)c(C)cc21 | 13 | 60* | 10* | -42 | 33* | 43* | 112* | 37*
CC(C)CCNC(=O)c1cc2c(=O)n3ccccc3nc2s1 | -15 | 26 | -2 | 1 | 5 | . | . | .
CCc1c(C)c2ccc(O)c(CN(C)C)c2oc1=O | 2 | 44 | -6 | -1 | -1 | . | . | .
CCOc1cc2c(cc1/C=C/c1noc(C)c1[N+](=O)[O-])OC(C)C2 (stereo not given) | -1 | 20 | 13* | 13 | 17* | 20* | 30* | 18*
COC(=O)C1C(c2ccccc2)C=CC(c2ccccc2)C1C(=O)O (stereo not given) | -34 | 23 | 61* | 4 | 8.7* | 3 | -4 | 39*
O=C1C2C(c3ccccc3)C=CC(c3ccccc3)C2C(=O)N1c1ccncc1 (stereo not given) | -39 | -4 | 65* | 10 | 25* | 11* | -1 | 29*
O=C(c1ccccc1)c1c2c(cc3sc4ccccc4[n+]13)-c1cccc3cccc-2c13 | 53* | 50 | 10* | -77 | 16* | 11* | -3 | -1
O=C1c2cccc3c(O)ccc(c23)C(=O)N1c1ccc(Cl)cc1 | -10 | 20 | 22* | 35 | 30* | 22* | 29* | 18*
CCOC(=O)CCCCCN1C(=O)c2cccc3cccc(c23)C1=O | -29 | -7 | 0 | 14 | 5 | . | . | .
S=c1[nH]nc(-c2ccc(Cl)cc2)n1-c1ccc2c(c1)OCCO2 | -18 | 5 | -3 | 5 | 3 | . | . | .
CCOC(=O)N1C(=O)c2cc(OC)ccc2S1(=O)=O | 2 | 12 | 38* | 5 | 9.4* | 3 | 1.5* | 5.3*
Cc1cccc(CN2C(=O)/C(=C\c3ccc(C(=O)NCCN4CCOCC4)cc3)Sc3ccccc32)c1 | -2 | 10 | 0 | -28 | 0 | . | . | .
C[C@H](NC(=O)[C@@H]1CSC2c3ccccc3C(=O)N21)C(=O)NCc1c(F)cccc1Cl (stereo not given in full) | -33 | 7 | 1 | -8 | 3 | . | . | .
CCC(C)Nc1nc(Cl)nc(N(C#N)CN2C(=O)c3ccccc3S2(=O)=O)n1 (stereo not given) | -13 | 6 | 18* | 27 | 13* | 0 | -5 | -1
Cc1nn(-c2ccccc2)c(C)c1NC(=O)COC(=O)CCc1ccccc1 | -39 | -3 | -1 | 4 | -2 | . | . | .
O=C(O)c1c(C(=O)O)c(-c2ccc(Cl)c(Cl)c2)n2c1CSC2 | -12 | -3 | 4.9* | 7 | 57* | 55* | -1 | 3
SMILES | DNA FID counter | SUMO HTRF inh | IMP-1 inh | NS3 helicase inh | VIM-2 inhibitor | VIM-2 confirm | TEM-1 counter | IMP-1 confirm
O=C(CCN1C(=O)/C(=C/c2ccc(Cl)cc2)SC1=S)NCCCn1ccnc1 | 22 | 11 | 18* | -33 | 18* | 28* | 1.2* | 32*
O=C(NC1CCCCCC1)C1CCC(=O)N(Cc2ccccc2F)C1 (stereo not given) | -30 | 8 | 1 | 1 | 0 | . | . | .
CCCc1cc(-n2ccnc2)n2c(nc3ccccc32)c1C#N | -5 | 23 | -7 | 11 | 5 | . | . | .
O=C(O)c1cc(-c2cccs2)nn1-c1cccc(Cl)c1 | -15 | 8 | -1 | 7 | -2 | . | . | .
CN(Cc1ccccc1)C(=O)COC(=O)c1cc(NS(=O)(=O)c2cccs2)ccc1O | -15 | -5 | -2 | 4 | -2 | . | . | .
N=C1/C(=C\c2coc3ccc(O)cc3c2=O)C(=O)N=C2SC=CN12 | -3 | 32 | 11* | 16 | 9.9* | 17* | 8.0* | 14*
COc1ccc(Nc2nc(NCCCN3CCOCC3)nc(N)c2[N+](=O)[O-])cc1 | 12 | -3 | -2 | -16 | 1 | . | . | .
O=C1c2cccc3c(O)ccc(c23)C(=O)N1Cc1ccco1 | -11 | 42 | 21* | 22 | 18* | 31* | 38* | 28*
CC(=O)c1ccc(C(=O)Nc2sc3c(c2C(N)=O)CCN(Cc2ccccc2)C3)cc1 | 3 | -15 | 5.5* | -3 | 8.8* | 5 | 5.7* | 3
O=C(NCCN1C(=O)C2C3C=CC(C3)C2C1=O)Nc1cccnc1 (stereo not given) | -2 | 4 | -4 | 8 | -6 | . | . | .
c1coc(-c2ncc[nH]2)c1 | -1 | 26 | 0 | -4 | 1 | . | . | .
CN1/C(=C\C=C2/SC(=S)N(CC(=O)O)C2=O)C(C)(C)c2ccccc21 | -244 | 13 | 17* | 4 | 11* | 23* | 21* | 21*
CC(=O)Nc1ccc(N2C(=O)c3cccc4c(O)ccc(c34)C2=O)cc1 | -14 | 37 | 34* | 8 | 40* | 30* | 34* | 28*
O=C(NCc1cccc(Cl)c1)c1ccc2ccccc2n1 | -28 | -7 | -5 | -9 | -3 | . | . | .
O=C1C2C(c3ccccc3)C=CC(c3ccccc3)C2C(=O)N1c1ccccn1 (stereo not given) | -40 | -3 | 75* | 7 | 26* | 12* | -5 | 37*

Compound activity: PubChem, several laboratories
